{
  "source": "PubChem BioAssay AID602303",
  "about": "(The Scripps Research Institute Molecular Screening Center, 2012)",
  "note": "Calls of active or inactive are those of the source.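 Rule for the calls: active = inhibition of 50% or more; inactive = inhibition below 50%.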",
  "data": [
    {"target": "Diacylglycerol lipase-beta (Mus musculus) (UniProt Q91WC9)", "sequence (Q91WC9 whole entry, looked up)": "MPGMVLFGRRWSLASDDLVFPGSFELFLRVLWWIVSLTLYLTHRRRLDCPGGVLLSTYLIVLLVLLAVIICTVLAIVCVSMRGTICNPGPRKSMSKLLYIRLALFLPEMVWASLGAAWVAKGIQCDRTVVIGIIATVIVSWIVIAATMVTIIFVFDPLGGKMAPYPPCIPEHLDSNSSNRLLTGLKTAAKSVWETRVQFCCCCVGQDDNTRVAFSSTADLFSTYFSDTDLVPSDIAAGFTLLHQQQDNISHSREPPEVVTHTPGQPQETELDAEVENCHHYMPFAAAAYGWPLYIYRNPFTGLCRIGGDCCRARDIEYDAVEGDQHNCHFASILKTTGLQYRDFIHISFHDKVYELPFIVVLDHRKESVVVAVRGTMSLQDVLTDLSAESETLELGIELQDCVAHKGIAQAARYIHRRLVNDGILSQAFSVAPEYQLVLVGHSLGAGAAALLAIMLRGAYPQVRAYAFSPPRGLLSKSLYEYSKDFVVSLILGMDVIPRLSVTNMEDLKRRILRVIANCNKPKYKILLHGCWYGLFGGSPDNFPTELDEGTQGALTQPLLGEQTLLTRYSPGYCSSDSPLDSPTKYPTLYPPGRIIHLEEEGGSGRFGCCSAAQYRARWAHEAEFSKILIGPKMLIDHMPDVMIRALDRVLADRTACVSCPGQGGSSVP", "assay": "DAGLb inhibitors by competitive gel ABPP, late-stage follow-up, biochemical, in-gel fluorescence, overexpressed mouse DAGLb, triazole urea library (AID 602303)", "conditions": "HEK293T membrane overexpressing mouse DAGLb, gel ABPP FP-Rh; at 0.5 µM; hits give high values", "procedure,_shortened": "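Material: membrane proteome of HEK293T cells transiently overexpressing mouse DAGLb. Doses: single dose, test compound at 500 nM final. Schedule: compound pre-incubation 30 min then probe labeling 30 min, both 37 °C. Measured by: in-gel fluorescence after SDS-PAGE. Controls: DMSO-only enzyme as high control, blank gel region background as low.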", "values": [
      {"compound": "O=C(n1ccnn1)n1c2ccccc2c2ccccc21", "inhibition": "25% (inactive)"},
      {"compound": "O=C(N1CCC(Cc2ccccc2)CC1)n1ncc(C(O)(c2ccccc2)c2ccccc2)n1", "inhibition": "30% (inactive)"},
      {"compound": "CC1CCN(C(=O)n2ncc(C(O)(c3ccccc3)c3ccccc3)n2)CC1", "inhibition": "10% (inactive)"},
      {"compound": "O=C(N1CCCC1)n1ncc(C(O)(c2ccccc2)c2ccccc2)n1", "inhibition": "0% (inactive)"},
      {"compound": "CCN(CC)C(=O)n1ncc(C(O)(c2ccccc2)c2ccccc2)n1", "inhibition": "5% (inactive)"},
      {"compound": "C=CCN(CC=C)C(=O)n1ncc(-c2ccc(OC(F)(F)F)cc2)n1", "inhibition": "50%"},
      {"compound": "CC(C)(C)C1CCN(C(=O)n2ncc(C3(O)CCCCC3)n2)CC1", "inhibition": "20% (inactive)"},
      {"compound": "COc1ccc2cc(-c3cnn(C(=O)N4CCCC4)n3)ccc2c1", "inhibition": "20% (inactive)"},
      {"compound": "O=C(N1CCC(C(O)(c2ccccc2)c2ccccc2)CC1)n1ncc(C(O)(c2ccccc2)c2ccccc2)n1", "inhibition": "30% (inactive)"},
      {"compound": "O=C(N1CCCC1)n1ncc(C2(O)CCCCC2)n1", "inhibition": "25% (inactive)"},
      {"compound": "O=C(N(c1ccccc1)c1ccccc1)n1ccnn1", "inhibition": "5% (inactive)"},
      {"compound": "CC(C)(O)c1cnn(C(=O)N2CCC(C(C)(C)C)CC2)n1", "inhibition": "45% (inactive)"},
      {"compound": "O=C(N1CCCC1)n1ncc(-c2cc(F)cc(F)c2)n1", "inhibition": "10% (inactive)"},
      {"compound": "O=C(N(c1ccccc1)c1ccccc1)n1ncc(C(O)(c2ccccc2)c2ccccc2)n1", "inhibition": "65%"},
      {"compound": "COCCCC1CCCCN1C(=O)n1ncc(C(O)(c2ccccc2)c2ccccc2)n1", "note": "(configuration not stated)", "inhibition": "5% (inactive)"},
      {"compound": "O=C(N1CCCCC1Cc1ccccc1)n1ncc(C(O)(c2ccccc2)c2ccccc2)n1", "note": "(configuration not stated)", "inhibition": "95%"},
      {"compound": "CC(C)(C)C1CCN(C(=O)n2nccn2)CC1", "inhibition": "35% (inactive)"},
      {"compound": "O=C(N1CCOCC1)n1ncc(C(O)(c2ccccc2)c2ccccc2)n1", "inhibition": "15% (inactive)"},
      {"compound": "O=C(N1CCOCC1)n1ccnn1", "inhibition": "40% (inactive)"},
      {"compound": "COCC1CCCCN1C(=O)n1ncc(C(O)(c2ccccc2)c2ccccc2)n1", "note": "(configuration not stated)", "inhibition": "15% (inactive)"},
      {"compound": "CN(C)C(=O)n1ccnn1", "inhibition": "0% (inactive)"},
      {"compound": "COc1ccc2cc(-c3cnn(C(=O)N4CCCCC4)n3)ccc2c1", "inhibition": "20% (inactive)"},
      {"compound": "CC1CCN(C(=O)n2ncc(C(C)(C)O)n2)CC1", "inhibition": "35% (inactive)"},
      {"compound": "O=C(N1CCCC1)n1ncc(-c2ccc(-c3ccccc3)cc2)n1", "inhibition": "25% (inactive)"},
      {"compound": "C=CCN(CC=C)C(=O)n1ncc(-c2ccccc2)n1", "inhibition": "5% (inactive)"},
      {"compound": "C=CCN(CC=C)C(=O)n1ncc(-c2cc(F)cc(F)c2)n1", "inhibition": "25% (inactive)"},
      {"compound": "O=C(N1CCCC1)n1ccnn1", "inhibition": "30% (inactive)"},
      {"compound": "O=C(N1CCCC1)n1ncc(-c2ccc([N+](=O)[O-])cc2)n1", "inhibition": "35% (inactive)"},
      {"compound": "CC(C)(O)c1cnn(C(=O)N2CCCCC2)n1", "inhibition": "25% (inactive)"},
      {"compound": "C=CCN(CC=C)C(=O)n1ncc(C(O)(c2ccccc2)c2ccccc2)n1", "inhibition": "60%"},
      {"compound": "CCN(CC)C(=O)n1ccnn1", "inhibition": "0% (inactive)"},
      {"compound": "O=C(N1CCCC1)n1ncc(-c2ccccc2)n1", "inhibition": "35% (inactive)"},
      {"compound": "O=C(N1CCCC1)n1ncc(-c2ccc(Cl)c(Cl)c2)n1", "inhibition": "30% (inactive)"},
      {"compound": "O=C(N1CCCCC1)n1ncc(C(O)c2ccccc2)n1", "note": "(configuration not stated)", "inhibition": "5% (inactive)"},
      {"compound": "C=CCN(CC=C)C(=O)n1ccnn1", "inhibition": "25% (inactive)"},
      {"compound": "O=C(N1CCCCC1)n1ncc(C(O)(c2ccccc2)c2ccccc2)n1", "inhibition": "10% (inactive)"},
      {"compound": "O=C(N1CCCCC1)n1ccnn1", "inhibition": "20% (inactive)"},
      {"compound": "O=C(N1CCCC1)n1ncc(-c2ccc(Oc3ccccc3)cc2)n1", "inhibition": "45% (inactive)"},
      {"compound": "O=C(N1CCC(C(O)(c2ccccc2)c2ccccc2)CC1)n1nccn1", "inhibition": "15% (inactive)"},
      {"compound": "CC(C)(O)c1cnn(C(=O)N2CCCC2)n1", "inhibition": "25% (inactive)"},
      {"compound": "O=C(OC(c1ccccc1)c1cnn(C(=O)N2CCCCC2)n1)N1CCCCC1", "note": "(configuration not stated)", "inhibition": "15% (inactive)"},
      {"compound": "CN1CCN(C(=O)n2ccnn2)CC1", "inhibition": "35% (inactive)"},
      {"compound": "O=C(N1CCOCC1)n1ncc(-c2ccc(OC(F)(F)F)cc2)n1", "inhibition": "40% (inactive)"},
      {"compound": "CN(C(=O)n1ccnn1)c1ccccc1", "inhibition": "25% (inactive)"},
      {"compound": "O=C(N1CCOCC1)n1ncc(-c2cc(F)cc(F)c2)n1", "inhibition": "20% (inactive)"},
      {"compound": "O=C(N1CCc2ccccc2C1)n1ncc(C(O)(c2ccccc2)c2ccccc2)n1", "inhibition": "35% (inactive)"},
      {"compound": "CC(C)(C)C1CCN(C(=O)n2ncc(C(O)(c3ccccc3)c3ccccc3)n2)CC1", "inhibition": "45% (inactive)"},
      {"compound": "O=C(N1CCOCC1)n1ncc(-c2ccccc2)n1", "inhibition": "0% (inactive)"},
      {"compound": "O=C(N1CCCCC1)n1ncc(-c2ccc(Oc3ccccc3)cc2)n1", "inhibition": "40% (inactive)"},
      {"compound": "COC1CCN(C(=O)n2ncc(C(O)(c3ccccc3)c3ccccc3)n2)CC1", "inhibition": "0% (inactive)"},
      {"compound": "CCC1CCCCN1C(=O)n1ncc(C(O)(c2ccccc2)c2ccccc2)n1", "note": "(configuration not stated)", "inhibition": "10% (inactive)"},
      {"compound": "O=C(N1CCCC1)n1ncc(-c2ccc(OC(F)(F)F)cc2)n1", "inhibition": "15% (inactive)"}
    ]}
  ]
}
